The list is not random: actives were taken first. Their share in the collection is about 4.6%.
TAAR1 antag = human TAAR1 antagonism; Q96RJ0; CHO RD-HGA16 TAAR1, Fluo-8 calcium fluorescence, antagonist; inhibition, % at 3 µM; 360,000 compounds, 1.5% hits; AID 624466;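 active = inhibition above a per-plate cutoff, the mean inhibition of test compounds on that plate plus 3 SD, cut at about 49% in these data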
Target sequence (Q96RJ0 whole entry, looked up): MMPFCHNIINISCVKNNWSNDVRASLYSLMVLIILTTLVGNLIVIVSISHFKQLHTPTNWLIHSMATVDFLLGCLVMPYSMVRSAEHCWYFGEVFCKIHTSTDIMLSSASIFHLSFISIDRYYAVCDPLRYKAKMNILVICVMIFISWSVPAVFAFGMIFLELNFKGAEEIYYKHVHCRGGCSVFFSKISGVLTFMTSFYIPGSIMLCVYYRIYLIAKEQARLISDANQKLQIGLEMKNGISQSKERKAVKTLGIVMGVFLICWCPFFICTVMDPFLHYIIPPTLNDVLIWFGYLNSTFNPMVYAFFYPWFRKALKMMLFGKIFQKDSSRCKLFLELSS
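Assay system: RD-HGA16 CHO cells with stable hTAAR1 and Gα16 / Reagent: EC80 β-phenethylamine stimulus / Doses: 3 µM, single point / Timing: dye loading 75 min at 37 °C, then 30 min room temperature / Measured by: Fluo-8 intracellular calcium dye fluorescence, real-time kinetic reads / Controls: vehicle wells and EC80 agonist wells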
OX1R antag-1 = OX1R (human) antagonism. OX1R-expressing cells, FRET antagonist read-out. inhibition, % at 6.6 µM. 330,000 compounds, 1.8% hits. AID 485270; in the data active = inhibition mostly above about 38%, no sharp cut-off; inactive = mostly below about 40%
GPR7 antag = blocks human GPR7 receptor signaling; inhibition, % at 4.4 µM; P48145; AID 1861; GPR7-expressing cells, fluorescence antagonist assay; 290,000 compounds, 1.1% hits; in the data active = inhibition above about 16%, passing the limit was not always enough;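 also: cells stimulated with the agonist NPW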
Target sequence (P48145 whole entry, looked up): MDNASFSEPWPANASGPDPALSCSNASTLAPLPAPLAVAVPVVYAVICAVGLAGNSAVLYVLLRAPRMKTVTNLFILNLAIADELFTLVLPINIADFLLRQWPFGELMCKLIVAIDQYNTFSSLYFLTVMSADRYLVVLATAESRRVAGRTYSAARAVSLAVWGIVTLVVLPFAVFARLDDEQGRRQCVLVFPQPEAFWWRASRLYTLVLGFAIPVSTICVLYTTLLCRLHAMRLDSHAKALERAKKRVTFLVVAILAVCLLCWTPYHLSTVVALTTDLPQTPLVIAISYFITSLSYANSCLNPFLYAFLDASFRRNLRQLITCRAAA
OX1R antag-2 = human HCRTR1 antagonism. O43613. CHO/OX1R cells, Fluo-8 calcium fluorescence, orexin A. inhibition, % at 5 µM. 330,000 compounds, 0.43% hits;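 active = inhibition above its plate's threshold, mean inhibition of all tested compounds on the plate plus 3 SD, cut at about 37% in these data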
TAAR1 ag = human TAAR1 agonism; AID 624467; CHO RD-HGA16 TAAR1, Fluo-8 calcium fluorescence; vehicle wells 0%, saturating PEA agonist 100%; Q96RJ0; 360,000 compounds, 0.99% hits; activation, % at 3 µM;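 active = activation above the mean activation of all test compounds in the run plus 3 SD, cut at about 38% in these data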
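Assay system – CHO-derived RD-HGA16 cells with stable Gα16 and human TAAR1 · Compound dosing – one-point dosing at 3 µM (nominal) · Incubation – 17-24 h seeding, 75 min 37 °C dye, 30 min RT · Measured by – kinetic Fluo-8 calcium fluorescence · Control set – DMSO vehicle as 0%, PEA at EC100 as 100% · Repeats – single well for each compound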
CHO parental Ca = counter-screen: ATP calcium response change in parental CHO cells. AID 463079. parental CHO-K1, ATP-induced calcium, Fluo-8 fluorescence. 330,000 compounds, 0.63% hits. inhibition, % at 5.6 µM;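 active = inhibition above that plate's mean sample inhibition plus 3 SD, cut at about 26% in these data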
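Test system: untransfected parental CHO cell line; also added: ATP stimulus; dosing: 5.6 µM, single dose; signal: calcium-sensitive Fluo-8 fluorescence; measure: percent inhibition of ATP-evoked calcium rise, normalized to controls; benchmarks: low control ATP plus DMSO, high control DMSO only; replication: one well per compound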
A number is an active result; – = inactive; · = no result shown.

SMILES	TAAR1 antag	OX1R antag-1	GPR7 antag	OX1R antag-2	TAAR1 ag	CHO parental Ca
Cc1nc(SCc2nc3ccccc3[nH]2)c2oc3ccccc3c2n1	–	79	–	–	–	–
O=C1COc2ccc(C(=O)COC(=O)c3ccc([N+](=O)[O-])cc3Cl)cc2N1	–	·	·	·	–	·
CCOc1ccccc1OCC(=O)Nc1ccc(N2CCCCC2)cc1	–	–	17	–	–	–
Cc1ccc(S(=O)(=O)C=CS(=O)(=O)c2ccc(C)cc2)cc1	50	·	·	·	–	·
COc1cc2c(cc1OC)CN(C(=S)Nc1ccc(OC(F)F)cc1)CC2	–	–	–	–	–	45
CSCCC(NC(=O)c1ccc([N+](=O)[O-])cc1Cl)C(=O)OCC(=O)N1CCN(C(C)=O)CC1 (stereo unspecified)	–	54.9	·	–	–	–
Cc1ccc(Cl)cc1NC(=O)Cn1c(C)csc1=O	–	–	·	–	–	–
Cc1ccccc1OCc1nc2ccccc2c(=O)n1/N=C/c1cccc([N+](=O)[O-])c1	–	–	–	–	–	–
COc1ccc(-c2noc(CCCCC(=O)N3CCN(c4cc(C)ccc4C)CC3)n2)cc1	–	37.7	·	75.3	–	73.7
Oc1ccc2ccccc2c1C=NCc1cn2ccsc2n1	–	65	–	–	–	–
CCCCCCCCCCCCNC[C@@H]1CSCCS(=O)(=O)N1	–	·	·	·	–	·
COc1ccc(CNC(=O)Cn2cnc3c(NCc4ccccc4)ncnc32)cc1	–	–	·	–	–	–
O=C(OCCCOC(=O)c1ccc([N+](=O)[O-])o1)c1ccc([N+](=O)[O-])o1	–	52.9	·	–	–	–
CCOc1ccc(Cn2nnc(C(=O)NCc3ccc(OC)cc3)c2N)cc1	–	–	–	–	50	–
Cc1cc(C)cc(N(CC(=O)NC2CCCC2)C(=O)CCC(=O)Nc2nc(C)cs2)c1	–	–	–	–	43	–
COC(=O)C[C@@H]1CC[C@@H](NC(=O)Nc2cc(F)ccc2F)[C@@H](CO)O1	–	·	·	·	–	·
Cn1c(N)c(C(=O)COC(=O)C2Cc3ccccc3CN2S(C)(=O)=O)c(=O)n(C)c1=O (stereo unspecified)	–	·	·	·	–	·
COC(=O)[C@]12CCCCC=C1N(Cc1ccc(Cl)cc1Cl)C(=O)[C@H](CC(=O)NCCCCc1ccccc1)C2	–	·	·	·	–	·
O=C(/C=C/c1cccc([N+](=O)[O-])c1)Nc1cc(C(=O)O)cc(C(=O)O)c1	–	62	–	–	–	–
CC(=O)Nc1ccccc1Nc1cc(C#N)c(C#N)cc1[N+](=O)[O-]	–	58	–	–	–	–
COc1cc(/C=C2/SC(=O)NC2=O)ccc1OCc1ccccc1	–	53.6	–	–	–	–
COC(=O)C1=C(C)NC(=S)NC1c1ccc(-c2cc(Cl)ccc2Cl)o1 (stereo unspecified)	–	55.5	–	–	–	–
COc1ccc(-n2nnnc2C(c2ccccc2)N2CCN(C/C=C/c3ccccc3)CC2)cc1 (stereo unspecified)	–	·	·	·	–	·
Cc1cc(Nc2cccc(Cl)c2)nc(N2CCOCC2)n1	–	–	–	–	–	–
CCC1CCCCN1C(=O)c1noc(C(C)C)c1[N+](=O)[O-] (stereo unspecified)	–	–	19.3	–	–	–
SMILES	TAAR1 antag	OX1R antag-1	GPR7 antag	OX1R antag-2	TAAR1 ag	CHO parental Ca
OCCN1CCN(c2ncnc3c2c(-c2ccccc2)cn3-c2ccc(Br)cc2)CC1	–	–	–	–	–	–
O=C(CN1C(=O)S/C(=C\c2ccccc2)C1=O)NNC(=O)c1ccccc1O	–	–	–	–	–	–
Cc1ccc2c(c1)CCCN2CC(=O)N(C)c1c(N)n(Cc2ccccc2)c(=O)[nH]c1=O	–	–	·	–	–	–
Cc1ccc(F)c(NC(=O)c2ccc(Cn3cc(Cl)cn3)cc2)c1	–	–	33.7	–	–	–
COc1ccccc1C(=O)N1CCN(C(=O)[C@H](CCc2ccccc2)NC(=O)[C@H]2O[C@@H](n3cnc4c(N)ncnc43)[C@H](O)[C@@H]2O)CC1	–	·	·	·	–	·
Cc1ccc(S(=O)(=O)NC(=O)C2(C)CCN2C(=O)CC2CCCC2)nc1 (stereo unspecified)	–	·	·	·	–	·
COc1ccc(N(C)S(=O)(=O)c2cccc(C(=O)OCC(=O)N(C)c3ccccc3)c2)cc1	56	–	·	–	–	–
Cn1nc(C(=O)NCC(=O)Nc2ccc(F)c(F)c2)ccc1=O	–	·	·	·	–	·
CCOc1ccc(N(C)c2ccc(/C=C3/SC(=S)NC3=O)cc2)cc1	59.1	–	–	33.1	–	26.4
CCOC(=O)CN1C(=O)[C@]2(OCCC=C[C@H]2C)c2c(Br)cccc21	–	·	·	·	–	·
COc1ccc(OCC(=O)OC(C)CN2CCOCC2)cc1 (stereo unspecified)	–	–	18	–	–	–
Cc1cc(C)cc(NC(=O)CCNS(=O)(=O)c2cc(Br)cnc2N)c1	–	65	–	–	–	–
CN(C(=O)COC(=O)c1cccc(S(=O)(=O)N2CCCCCC2)c1)c1ccccc1	–	·	·	·	–	·
CCOC(=O)C1=CCC(c2ccccc2C(F)(F)F)N(S(=O)(=O)c2ccc(C)cc2)C1 (stereo unspecified)	–	·	·	·	–	·
COc1ccc(OCC(=O)NNC(=O)C(=O)Nc2cc(OC)ccc2OC)cc1	–	–	–	–	–	–
O=C(NCC1CC1)c1cc([N+](=O)[O-])cc([N+](=O)[O-])c1	–	54	–	–	–	–
COc1ccc(CCNC(=O)c2ccccc2NC(=O)CN2CCN(c3ccccc3O)CC2)cc1	64	·	·	·	–	·
CCCCCCCCN1C(=O)[C@H](CC(=O)NCc2cccs2)C[C@@]2(C(=O)OC)CC(C)(C)CC=C12	–	·	·	·	–	·
Cc1ccc(S(=O)(=O)c2c(C)nn(C(C)(C)C)c2OC(=O)CC(C)C)cc1	–	–	–	–	–	31.1
Cc1cccn2c(=O)c3cc(C(=O)NCc4ccccc4)c(=N)n(CCCN4CCOCC4)c3nc12	–	·	·	·	–	·
CC(C)CN(C(=O)Cn1c(C(F)(F)F)nc2ccccc21)c1c(N)n(Cc2ccccc2)c(=O)[nH]c1=O	–	·	·	·	–	·
CCOC(=O)c1cc([N+](=O)[O-])sc1NC(=O)CC	–	61	–	–	–	–
O=C(Nc1ccc(OC(F)(F)C(F)F)c(NC(=O)c2ccc(F)cc2)c1)c1ccc(F)cc1	–	65	–	–	–	–
C[C@@H]1CN(S(=O)C(C)(C)C)[C@H](CCO)/C1=C\c1ccccc1 (stereo partly specified)	–	·	·	·	–	·
CCn1c(SCC(=O)c2ccc(Cl)cc2)nnc1-c1cccs1	–	–	–	–	–	–
